Sampled rows, rich in hits. Any-hit rate of the full collection: about 1.9%.
b-catenin transl: modulators of beta-catenin nuclear translocation | HeLa beta-catenin nuclear translocation, immunofluorescence imaging | nuclear translocation activity, % at 5 µM | actives 0.3% (n = 190,000);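 active = nuclear translocation activity above 50% at 5 µM, with a well cell count of 50 or more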;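 note: per-cell ratio of nuclear to cytoplasmic median beta-catenin stain intensity; plate controls were DMSO negative control for no effect and GSK-3 inhibitor IX positive control for full effect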
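Assay system: human HeLa cells, native beta-catenin; doses: 5 µM primary, 0.02–20 µM confirmation; incubation: compound treatment 24 h, 37°C, 5% CO2; technique: fluorescence imaging of beta-catenin antibody stain plus DAPI; measure: % activation, nuclear-to-cytoplasmic median beta-catenin signal ratio per cell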
ROMK primary: modulators of human ROMK potassium channel; P48048; Tet-inducible ROMK, thallium flux fluorescence; actives lie on both sides; B-score at 10 µM; actives 2% (n = 130,000); AID 1918;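 active = signal ratio slope over the read window, or its plate-corrected B-score, at least 3 SD from the plate mean, either direction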;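 note: B-score of the F/F0 ratio slope over 7 to 12 s after thallium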
Target sequence (P48048 whole entry, looked up): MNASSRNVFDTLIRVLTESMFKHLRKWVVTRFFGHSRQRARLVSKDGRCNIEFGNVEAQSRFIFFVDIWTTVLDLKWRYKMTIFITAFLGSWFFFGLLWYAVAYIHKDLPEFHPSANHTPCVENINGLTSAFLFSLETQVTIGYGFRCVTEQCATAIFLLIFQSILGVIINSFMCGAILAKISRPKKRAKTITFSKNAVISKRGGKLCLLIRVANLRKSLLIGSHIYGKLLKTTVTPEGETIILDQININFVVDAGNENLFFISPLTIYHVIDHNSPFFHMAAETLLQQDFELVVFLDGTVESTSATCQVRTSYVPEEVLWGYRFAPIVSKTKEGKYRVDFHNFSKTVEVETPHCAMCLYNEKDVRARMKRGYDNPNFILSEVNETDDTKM
MT stabilizer: microtubule stabilizers in HeLa cells; % tubulin-high responders, % at 10 µM; AID 2205; HeLa tubulin immunostaining HCS, 24 h; share of cells brighter than vehicle mean+2SD; actives 0.83% (n = 200,000);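 active = plate Z-score above 3 for both tubulin-high and condensed-nucleus cell shares, with cell loss under 80%, at 10 µM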;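 note: anti alpha tubulin signal scored within the nucleus-defined area of each cell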
The depositor's hits bear a star; · = no result shown.

SMILES	b-catenin transl	ROMK primary	MT stabilizer
CC(=O)N1CCc2c(sc(NC(=O)c3ccc(S(=O)(=O)N(C)C)cc3)c2C#N)C1	·	·	4.6
CC(=O)c1sc2nsc(SCCN3CCCC3)c2c1N	-0.8	·	·
Cc1ccc(C2C(C#N)=C(N)N(c3cccnc3)C3=C2C(=O)CCC3)c(C)c1 (centres undefined)	1.0	0.818	1.4
CCOc1cc(C)c(Cl)cc1S(=O)(=O)NCCOC	·	1.38	2.7
CCOc1ccccc1N=CC1=C(O)CC(c2ccccc2)CC1=O (centres undefined)	0.2	-0.128	2.2
Cc1ccc(C(=O)Nc2oc(-c3ccccc3)cc2C#N)cc1	2.9	0.785	1.1
Cc1[nH][nH]c(=O)c1C(c1c(C)[nH][nH]c1=O)c1cn(Cc2ccccc2Cl)c2ccccc12	17.9	-2.15	25.0*
CC(C)CC(=O)Nc1nnc(SCC(=O)NCc2ccc3c(c2)OCO3)s1	-1.2	1.25	0.7
CCOC(=O)c1c(OCCO)nn(-c2ccccc2)c1N	0.9	0.223	5.9
N#CC1=C(SCC(=O)c2ccccc2)NC2=C(C(=O)CCC2)C1c1ccco1 (centres undefined)	171.4*	1.98	34.1
Cc1ccc(C(=O)CSC2=C(C#N)C(c3ccco3)C3=C(CCCC3=O)N2)cc1 (centres undefined)	129.7*	2.26	20.4*
CCOC(=O)c1ccc(Oc2cc(C)nc(SC)n2)cc1	0.1	·	44.3*
Cc1ccccc1CSc1nc2[nH]ncc2c(=O)[nH]1	-4.4	-0.591	3.2
CC(=O)N1CCN(Cc2nc3cc(NC(=O)Nc4ccccc4)ccc3n2C)CC1	-0.5	-0.422	3.5
CCN1C(=O)/C(=c2\sc3nc(=O)c(Cc4ccccc4)nn3c2=O)c2ccccc21	1.4	0.0838	·
Cc1nn(-c2ccccc2)c(Cl)c1/C=N/NC(=O)OC(C)(C)C	-0.1	·	5.1
CCOC(=O)N1CCC(N2CCN(S(=O)(=O)c3ccc4ccccc4c3)CC2)CC1	·	-0.522	2.2
O=C(COC(=O)c1cc(-c2ccccc2)nc2ccccc12)Nc1ccc2c(c1)OCO2	-0.3	·	4.9
Fc1cccc2sc(Nc3nnc(-c4ccccc4)o3)nc12	0.6	7.04*	4.7
O=C(CSc1ccc2ccccc2c1)Nc1nc2ccccc2[nH]1	-3.2	0.406	4.0
COc1ccc(S(=O)(=O)Nc2ccc(O)c(Sc3ncn[nH]3)c2)cc1	-3.0	·	1.4
CCCCNc1ncnc2c1cnn2-c1ccc(Cl)cc1	47.8	·	17.6*
COc1ccc(CNC(=S)Nc2ccccc2-c2ccccc2)cc1	0.2	-0.301	5.5
COc1ccccc1Nc1nc(-c2ccc3c(c2)NC(=O)CO3)cs1	0.0	-0.162	23.7*
COc1cccc(-c2cn3nc(C)c(C)nc3n2)c1	-2.4	·	1.6
SMILES	b-catenin transl	ROMK primary	MT stabilizer
Cc1ccc(S(=O)(=O)Nc2ccc(NC(=O)c3c(F)c(F)c(F)c(F)c3F)cc2)cc1	0.2	0.18	8.9
CCCCNC(=O)c1onc(CSc2cccc3ccccc23)c1C(=O)O	-1.1	·	2.6
COc1ccc(C(=O)c2ccc(N3CCOCC3)cc2)c(OC)c1	6.1	0.0105	3.9
Cc1nc2c(C)cccc2cc1C(=O)N/N=C/c1cccc([N+](=O)[O-])c1	0.5	·	20.3*
CC(/C=N/NC(=O)c1cc(-c2ccc(C)s2)[nH]n1)=C\c1ccccc1	1.3	1.1	27.5*
Cc1ccc(S(=O)(=O)Cc2ccc(C(=O)N3CCN(c4cc(C)ccc4C)CC3)o2)cc1	-2.6	0.264	28.5*
Cc1cccc(N2CCN(C(=O)c3ccccn3)CC2C)c1 (centres undefined)	-1.4	-0.805	2.8
Cc1sc2nc(CSCC(=O)N(CCC#N)c3ccccc3)[nH]c(=O)c2c1C	-1.9	-0.423	1.9
Cc1cc(C)c2c(=O)cc(C(F)(F)F)oc2n1	-3.4	0.875	3.4
Cc1nn(-c2ccccc2)c(C)c1/C=N/NC(=O)c1cc(-c2ccc(Cl)s2)[nH]n1	119.4*	1.96	15.5*
Cc1c(NC2(C#N)CCCCC2)c(=O)n(-c2ccccc2)n1C	-0.2	-0.0528	2.6
COc1ccc(CNC(=O)c2ccc(C(C)C)cc2)cc1	1.5	·	2.4
Cc1ccccc1NC(=S)N(CCCN1CCCCC1)Cc1ccco1	-1.3	-1.12	2.4
Oc1nc(Nc2ccc(F)cc2)sc1/C=C1\C=Nc2ccccc21	1.9	1.5	·
COC(=O)c1ccc(C(=O)OC)c(=O)[nH]1	-0.5	·	·
CC(C)(C)c1ccc(C(=O)NC(=S)NNC(=O)c2cccs2)cc1	1.3	9.07*	2.5
COc1ccc(-c2cnnc(N/N=C/c3ccc(-c4ccc([N+](=O)[O-])cc4)o3)n2)cc1	81.3*	1.45	39.7*
O=C(c1ccc(Cl)cc1)c1c[nH]c(C(=O)NNc2cccc(Cl)n2)c1	-1.3	1.47	4.2
O=C1NC(=S)S/C1=C\c1ccc(SCc2ccco2)o1	1.2	-2.8*	8.7
O=[N+]([O-])c1ccc(-c2ccc(/C=N/Nc3nc(N4CCCC4)nc(N4CCCC4)n3)o2)cc1	-4.1	-0.621	34.7*
CC(C)NC(=S)N1CCN(Cc2ccc3c(c2)OCO3)CC1	1.1	0.715	5.1
Cc1nc2cc(NCc3cc([N+](=O)[O-])ccc3O)ccc2n1Cc1ccccc1	0.8	-0.0524	1.6
O=C1NC(=Nc2ccc(O)cc2)S/C1=C/c1ccco1	1.0	-0.0221	4.1
Nc1nnc(-c2cc3ccccc3oc2=O)s1	0.2	0.153	3.1
Cc1onc(-c2c(Cl)cccc2Cl)c1C(=O)N=C(N)N1CCCC1	0.0	·	·
SMILES	b-catenin transl	ROMK primary	MT stabilizer
O=C(CN1C(=O)NC2(CCCC2)C1=O)OCc1cc(=O)n2cc(Br)ccc2n1	-1.1	·	·
O=S(=O)(c1ccc(Cl)cc1)N1c2ccccc2Oc2nc3ccccc3nc21	5.1	0.1	24.5*
O=C(COc1ccc2ccccc2c1)Nc1nccs1	0.1	-0.937	2.2
O=C(NC1CCCCCC1)c1cccs1	·	·	1.7
Cc1nc(C(=O)NC2CCOCC2)sc1C1(C)CC(c2cccc([N+](=O)[O-])c2)=NO1 (centres undefined)	-0.9	·	·
Cc1c(CCC(=O)O)c(=O)oc2cc3occ(-c4ccc(F)cc4)c3cc12	-1.1	·	3.0
CC(=O)Nc1cc2ccccc2oc1=O	0.7	-0.0628	1.2
CCOC(=O)c1c(C)[nH]c(C(=O)N/N=C/c2ccc(Br)cc2)c1C	121.3*	·	7.6
COc1ccc2cc(CN(C(=O)Nc3ccccc3OC)C3CCCC3)c(=O)[nH]c2c1	0.2	·	3.7
Cn1c(=O)[nH]c(=O)c2c1nc(Br)n2CCCSc1nc2ccccc2o1	·	·	24.6*
Cc1c(C(=O)OCc2ccccc2)[nH]c2c1C(=O)CC(c1ccco1)C2 (centres undefined)	119.8*	·	6.8
CSc1ccc(/C=N/NC(=O)c2ccccc2Cl)cc1	3.2	2.59	15.3*
COc1ccc(NC(=O)COC(=O)c2ccc(S(=O)(=O)N(C)c3ccccc3OC)cc2)c(OC)c1	0.1	-0.105	18.1*
CCOc1cc(-c2c(C#N)c(N)nc3c2CCCC3C)ccc1O (centres undefined)	·	·	22.5*
Cc1ccc(NC(=S)N2CCC(c3ccccc3)C2)c(Cl)c1 (centres undefined)	-0.3	0.00979	5.2
C#CCNC(=O)C1=C[C@@H](C)C[C@@H](OCc2ccc(CO)cc2)O1	-3.3	·	3.7
Cc1ccc(C)c(CSc2nc3[nH]ncc3c(=O)[nH]2)c1	20.6	0.214	22.9*
CC1=C([N+](=O)[O-])C(c2ccccc2)C2=C(N1)c1ccccc1C2=O (centres undefined)	-2.4	1.68	9.9*

Bioassay records deposited in PubChem BioAssay by several laboratories.
